Experimental data reported in ChEMBL document CHEMBL4229380, “Arylureas derived from colchicine: Enhancement of colchicine oncogene downregulation activity” (Eur J Med Chem, 2018).

Test system: MCF7
Assay: Antiproliferative activity against human MCF7 cells after 2 days by MTT assay
Assay type: functional, cell-based
Details: MCF7, 48 h
Summary of the method: (§1)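 Cells (5×10^3 per well) in DMEM with 10% FBS, glucose, glutamine and antibiotics were exposed to serial dilutions (stocks in DMSO) for 2 days at 37 °C, 5% CO2. MTT was added for 3 h, formazan was dissolved in DMSO and absorbance read at 490 nm. Viability was taken as % of untreated cells. IC50 was read graphically from three independent experiments.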

SMILES	IC50 [nM]
COc1cc2c(c(OC)c1OC)-c1ccc(OC)c(=O)cc1[C@@H](NC(=O)Nc1c(C)cccc1C)CC2	240
COc1cc2c(c(OC)c1OC)-c1ccc(OC)c(=O)cc1[C@@H](NC(=O)Nc1c(Cl)cccc1Cl)CC2	13
COc1cc2c(c(OC)c1OC)-c1ccc(OC)c(=O)cc1[C@@H](NC(=O)Nc1c(Cl)cc(F)cc1Cl)CC2	14
COc1cc2c(c(OC)c1OC)-c1ccc(OC)c(=O)cc1[C@@H](NC(=O)Nc1cccc3ccccc13)CC2	17
COc1cc2c(c(OC)c1OC)-c1ccc(OC)c(=O)cc1[C@@H](NC(=O)Nc1ccccc1OC(F)(F)F)CC2	4.4
COc1cc2c(c(OC)c1OC)-c1ccc(OC)c(=O)cc1[C@@H](NC(=O)Nc1ccc(C(F)(F)F)cc1Cl)CC2	200

Second part, the compound after the results:

IC50 [nM]	SMILES
89	COc1cc2c(c(OC)c1OC)-c1ccc(OC)c(=O)cc1[C@@H](NC(=O)NC1CCCCC1)CC2
20	COc1cc2c(c(OC)c1OC)-c1ccc(OC)c(=O)cc1[C@@H](NC(=O)Nc1cc(F)cc(F)c1)CC2
10	COc1cc2c(c(OC)c1OC)-c1ccc(OC)c(=O)cc1[C@@H](NC(=O)Nc1ccc(F)cc1C)CC2
12	COc1cc2c(c(OC)c1OC)-c1ccc(OC)c(=O)cc1[C@@H](NC(=O)Nc1ccccc1)CC2
42	COc1cc2c(c(OC)c1OC)-c1ccc(OC)c(=O)cc1[C@@H](NC(=O)Nc1c(F)cccc1F)CC2

Test system: HEK293
Assay: Antiproliferative activity against human HEK293 cells after 2 days by MTT assay
Assay type: cell-based
Details: HEK293, 48 h
Summary of the method: as §1

SMILES	IC50 [nM]
COc1cc2c(c(OC)c1OC)-c1ccc(OC)c(=O)cc1[C@@H](NC(=O)Nc1c(C)cccc1C)CC2	218
COc1cc2c(c(OC)c1OC)-c1ccc(OC)c(=O)cc1[C@@H](NC(=O)Nc1c(Cl)cccc1Cl)CC2	42
COc1cc2c(c(OC)c1OC)-c1ccc(OC)c(=O)cc1[C@@H](NC(=O)Nc1c(Cl)cc(F)cc1Cl)CC2	92
COc1cc2c(c(OC)c1OC)-c1ccc(OC)c(=O)cc1[C@@H](NC(=O)NC1CCCCC1)CC2	98
COc1cc2c(c(OC)c1OC)-c1ccc(OC)c(=O)cc1[C@@H](NC(=O)Nc1cc(F)cc(F)c1)CC2	10
COc1cc2c(c(OC)c1OC)-c1ccc(OC)c(=O)cc1[C@@H](NC(=O)Nc1cccc3ccccc13)CC2	9
COc1cc2c(c(OC)c1OC)-c1ccc(OC)c(=O)cc1[C@@H](NC(=O)Nc1ccccc1OC(F)(F)F)CC2	5
COc1cc2c(c(OC)c1OC)-c1ccc(OC)c(=O)cc1[C@@H](NC(=O)Nc1ccc(F)cc1C)CC2	65
COc1cc2c(c(OC)c1OC)-c1ccc(OC)c(=O)cc1[C@@H](NC(=O)Nc1ccc(C(F)(F)F)cc1Cl)CC2	220
COc1cc2c(c(OC)c1OC)-c1ccc(OC)c(=O)cc1[C@@H](NC(=O)Nc1ccccc1)CC2	10
COc1cc2c(c(OC)c1OC)-c1ccc(OC)c(=O)cc1[C@@H](NC(=O)Nc1c(F)cccc1F)CC2	46

Test system: HT-29
Assay: Effect on hTERT gene expression in human HT-29 cells assessed as hTERT level at 15 nM after 48 hrs by RT-qPCR analysis
Assay type: functional
Details: not given
Summary of the method: (§2)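 HT-29 cells at 70–80% confluence were seeded at 1.5×10^5 per well and left 24 h, then treated 48 h, with DMSO as control. Total RNA was extracted and VEGF-A, c-Myc and hTERT were quantified by TaqMan qPCR, normalized to β-actin and to living cell number. Results are % expression versus control, at least three measurements.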

SMILES	Activity [%]
COc1cc2c(c(OC)c1OC)-c1ccc(OC)c(=O)cc1[C@@H](NC(=O)Nc1ccc(F)cc1C)CC2	68
COc1cc2c(c(OC)c1OC)-c1ccc(OC)c(=O)cc1[C@@H](NC(=O)Nc1c(F)cccc1F)CC2	36

Test system: HT-29
Assay: Effect on VEGF gene expression in human HT-29 cells assessed as VEGF level at 15 nM after 48 hrs by RT-qPCR analysis
Assay type: functional
Details: not given
Summary of the method: as §2

SMILES	Activity [%]
COc1cc2c(c(OC)c1OC)-c1ccc(OC)c(=O)cc1[C@@H](NC(=O)Nc1ccc(F)cc1C)CC2	63
COc1cc2c(c(OC)c1OC)-c1ccc(OC)c(=O)cc1[C@@H](NC(=O)Nc1c(F)cccc1F)CC2	38

Test system: HT-29
Assay: Effect on c-MYC protein expression in human HT-29 cells assessed as c-MYC level at 15 nM after 48 hrs by ELISA
Assay type: functional
Details: not given
Summary of the method: (§3)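 HT-29 cells (1.5×10^5 per well, 24 h pre-culture) were treated 48 h and washed in PBS. They were lysed in Tris pH 7.4 buffer with detergents, phosphatase inhibitors, PMSF and protease inhibitors. Lysates were adjusted to 200 µg/mL protein (Bradford) and total c-Myc or VEGFR-2 was measured by sandwich ELISA kit. Values are % of DMSO control, ≥3 measurements.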

SMILES	Activity [%]
COc1cc2c(c(OC)c1OC)-c1ccc(OC)c(=O)cc1[C@@H](NC(=O)Nc1ccc(F)cc1C)CC2	110
COc1cc2c(c(OC)c1OC)-c1ccc(OC)c(=O)cc1[C@@H](NC(=O)Nc1c(F)cccc1F)CC2	42

Test system: HT-29
Assay: Effect on VEGFR2 protein expression in human HT-29 cells assessed as VEGFR2 level at 15 nM after 48 hrs by ELISA
Assay type: functional
Details: not given
Summary of the method: as §3

SMILES	Activity [%]
COc1cc2c(c(OC)c1OC)-c1ccc(OC)c(=O)cc1[C@@H](NC(=O)Nc1ccc(F)cc1C)CC2	62
COc1cc2c(c(OC)c1OC)-c1ccc(OC)c(=O)cc1[C@@H](NC(=O)Nc1c(F)cccc1F)CC2	35

Test system: HeLa
Assay: Antiproliferative activity against human HeLa cells after 2 days by MTT assay
Assay type: functional, cell-based
Details: 48 h
Summary of the method: as §1

SMILES	IC50 [nM]
COc1cc2c(c(OC)c1OC)-c1ccc(OC)c(=O)cc1[C@@H](NC(=O)Nc1c(C)cccc1C)CC2	242
COc1cc2c(c(OC)c1OC)-c1ccc(OC)c(=O)cc1[C@@H](NC(=O)Nc1c(Cl)cccc1Cl)CC2	22
COc1cc2c(c(OC)c1OC)-c1ccc(OC)c(=O)cc1[C@@H](NC(=O)Nc1c(Cl)cc(F)cc1Cl)CC2	20
COc1cc2c(c(OC)c1OC)-c1ccc(OC)c(=O)cc1[C@@H](NC(=O)Nc1cccc3ccccc13)CC2	16
COc1cc2c(c(OC)c1OC)-c1ccc(OC)c(=O)cc1[C@@H](NC(=O)Nc1ccccc1OC(F)(F)F)CC2	3
COc1cc2c(c(OC)c1OC)-c1ccc(OC)c(=O)cc1[C@@H](NC(=O)Nc1ccc(C(F)(F)F)cc1Cl)CC2	220

Second part, the compound after the results:

IC50 [nM]	SMILES
87	COc1cc2c(c(OC)c1OC)-c1ccc(OC)c(=O)cc1[C@@H](NC(=O)NC1CCCCC1)CC2
16	COc1cc2c(c(OC)c1OC)-c1ccc(OC)c(=O)cc1[C@@H](NC(=O)Nc1cc(F)cc(F)c1)CC2
21	COc1cc2c(c(OC)c1OC)-c1ccc(OC)c(=O)cc1[C@@H](NC(=O)Nc1ccc(F)cc1C)CC2
12	COc1cc2c(c(OC)c1OC)-c1ccc(OC)c(=O)cc1[C@@H](NC(=O)Nc1ccccc1)CC2
18	COc1cc2c(c(OC)c1OC)-c1ccc(OC)c(=O)cc1[C@@H](NC(=O)Nc1c(F)cccc1F)CC2

Test system: HT-29
Assay: Induction of apoptosis in human HT-29 cells assessed as necrotic cells at 15 nM after 48 hrs by Annexin V-FITC staining-based flow cytometric analysis (reference value: 2 +/- 6%)
Assay type: functional
Details: not given

SMILES	Activity [%]
COc1cc2c(c(OC)c1OC)-c1ccc(OC)c(=O)cc1[C@@H](NC(=O)Nc1ccc(F)cc1C)CC2	1
COc1cc2c(c(OC)c1OC)-c1ccc(OC)c(=O)cc1[C@@H](NC(=O)Nc1c(F)cccc1F)CC2	1

Test system: HT-29
Assay: Induction of apoptosis in human HT-29 cells assessed as apoptotic cells at 15 nM after 48 hrs by Annexin V-FITC staining-based flow cytometric analysis (reference value: 13 +/- 3%)
Assay type: functional
Details: not given

SMILES	Activity [%]
COc1cc2c(c(OC)c1OC)-c1ccc(OC)c(=O)cc1[C@@H](NC(=O)Nc1ccc(F)cc1C)CC2	26
COc1cc2c(c(OC)c1OC)-c1ccc(OC)c(=O)cc1[C@@H](NC(=O)Nc1c(F)cccc1F)CC2	12

Test system: HT-29
Assay: Induction of apoptosis in human HT-29 cells assessed as viable cells at 15 nM after 48 hrs by Annexin V-FITC staining-based flow cytometric analysis (reference value: 82 +/- 1%)
Assay type: functional
Details: HT-29, 48 h, read-out: Activity

SMILES	viability at 0.015 µM [%]
COc1cc2c(c(OC)c1OC)-c1ccc(OC)c(=O)cc1[C@@H](NC(=O)Nc1ccc(F)cc1C)CC2	73
COc1cc2c(c(OC)c1OC)-c1ccc(OC)c(=O)cc1[C@@H](NC(=O)Nc1c(F)cccc1F)CC2	87

Test system: HT-29
Assay: Antiproliferative activity against human HT-29 cells after 2 days by MTT assay
Assay type: functional, cell-based
Details: HT-29, 48 h
Summary of the method: as §1

SMILES	IC50 [nM]
COc1cc2c(c(OC)c1OC)-c1ccc(OC)c(=O)cc1[C@@H](NC(=O)Nc1c(C)cccc1C)CC2	130
COc1cc2c(c(OC)c1OC)-c1ccc(OC)c(=O)cc1[C@@H](NC(=O)Nc1c(Cl)cccc1Cl)CC2	40
COc1cc2c(c(OC)c1OC)-c1ccc(OC)c(=O)cc1[C@@H](NC(=O)Nc1c(Cl)cc(F)cc1Cl)CC2	30
COc1cc2c(c(OC)c1OC)-c1ccc(OC)c(=O)cc1[C@@H](NC(=O)Nc1cccc3ccccc13)CC2	11.1
COc1cc2c(c(OC)c1OC)-c1ccc(OC)c(=O)cc1[C@@H](NC(=O)Nc1ccccc1OC(F)(F)F)CC2	3.8
COc1cc2c(c(OC)c1OC)-c1ccc(OC)c(=O)cc1[C@@H](NC(=O)Nc1ccc(C(F)(F)F)cc1Cl)CC2	190

Second part, the compound after the results:

IC50 [nM]	SMILES
37	COc1cc2c(c(OC)c1OC)-c1ccc(OC)c(=O)cc1[C@@H](NC(=O)NC1CCCCC1)CC2
10	COc1cc2c(c(OC)c1OC)-c1ccc(OC)c(=O)cc1[C@@H](NC(=O)Nc1cc(F)cc(F)c1)CC2
14	COc1cc2c(c(OC)c1OC)-c1ccc(OC)c(=O)cc1[C@@H](NC(=O)Nc1ccc(F)cc1C)CC2
11	COc1cc2c(c(OC)c1OC)-c1ccc(OC)c(=O)cc1[C@@H](NC(=O)Nc1ccccc1)CC2
25	COc1cc2c(c(OC)c1OC)-c1ccc(OC)c(=O)cc1[C@@H](NC(=O)Nc1c(F)cccc1F)CC2

Test system: HT-29
Assay: Effect on VEGF protein expression in human HT-29 cells assessed as secreted VEGF level in culture media at 15 nM after 48 hrs by ELISA
Details: not given

SMILES	Activity [%]
COc1cc2c(c(OC)c1OC)-c1ccc(OC)c(=O)cc1[C@@H](NC(=O)Nc1ccc(F)cc1C)CC2	90
COc1cc2c(c(OC)c1OC)-c1ccc(OC)c(=O)cc1[C@@H](NC(=O)Nc1c(F)cccc1F)CC2	11

Test system: HT-29
Assay: Effect on c-MYC gene expression in human HT-29 cells assessed as c-MYC level at 15 nM after 48 hrs by RT-qPCR analysis
Assay type: functional
Details: not given
Summary of the method: as §2

SMILES	Activity [%]
COc1cc2c(c(OC)c1OC)-c1ccc(OC)c(=O)cc1[C@@H](NC(=O)Nc1ccc(F)cc1C)CC2	65
COc1cc2c(c(OC)c1OC)-c1ccc(OC)c(=O)cc1[C@@H](NC(=O)Nc1c(F)cccc1F)CC2	88
